# Marks after values point to notes of the source that are not given here.
# What was measured:
# [1] = Phase I trial: safety and tolerability, adverse events; conditions: in vivo
# tumour FDG uptake = assay: FDG-PET imaging at baseline and Week 2; type: in vivo, human; conditions: 35 mg QD–300 mg BID, Week 2
# How it was run: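 Pharmacodynamic FDG-PET imaging at baseline and on Day 15 of daily dabrafenib-class dosing. Patients were in the accelerated dose-titration cohorts, which started at 12 mg daily on 21-day cycles.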
# [2] = tested on: V600 BRAF-mutant melanoma with untreated brain metastases; assay: RP2D expansion, brain lesion assessment by MRI and PFS; type: in vivo, human
# How it was run: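 Expansion cohort of patients with asymptomatic, untreated brain metastases ≥3 mm and no prior resection, stereotactic radiosurgery or whole-brain radiotherapy, given 150 mg BID. BRAF was centrally genotyped. Lesions were imaged by gadolinium-enhanced T1-weighted MRI, first at 6 weeks and then every 9 weeks. Sum of diameters of lesions ≥3 mm at baseline was expressed as % change from baseline. RECIST 1.0 applied. PFS by Kaplan–Meier.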
# [3] = tested on: non-V600E BRAF-mutant melanoma; assay: Tumour response and PFS in melanoma with non-V600E BRAF mutations; type: in vivo, human
# How it was run: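 Melanoma patients with V600K or non-V600 or complex BRAF mutations, treated at all dose levels (titration from 12 mg daily, 21-day cycles). Response was assessed by RECIST 1.0 with restaging at 9 or 6 weeks, then every 9 weeks, and 95% exact CIs were given. PFS was estimated by Kaplan–Meier from first dose. Treatment duration ran from first dose to last dose or the 25 March 2011 data cut.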
# BRAF wild-type melanoma = assay: Tumour response in BRAF wild-type melanoma; type: in vivo, human; conditions: three patients with BRAF wild-type melanoma
# How it was run: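 Patients had histologically confirmed incurable solid tumours, ECOG ≤1, and received accelerated dose titration from 12 mg daily on 21-day cycles until progression or intolerable toxicity. Response was assessed by RECIST 1.0. Baseline imaging was within 35 days. Restaging was at 9 weeks (escalation) or 6 weeks (expansion), then every 9 weeks.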
# [4] = cited from earlier work; for Penetration of the blood-brain barrier: in vivo
# [5] = tested on: BRAF-mutant metastatic melanoma; conditions: cited from earlier work
# [6] = tested on: K601E BRAF-mutant cell line; conditions: cited from earlier work
# [7] = among the eight patients who progressed
smiles,measurement,setting,value
"CC(C)(C)c1nc(-c2cccc(NS(=O)(=O)c3c(F)cccc3F)c2F)c(-c2ccnc(N)n2)s1 [dabrafenib, Dabrafenib]",Patients experiencing AEs higher than grade 2,[1]; human,24%
same,Patients requiring dose reductions,[1]; human,7%
same,Patients requiring dose reductions for fatigue,[1]; human,2%
same,Patients requiring dose reductions for neutropenia,[1]; human,1%
same,Patients requiring dose reductions for pyrexia,[1]; human,3%
same,Patients with arthralgia of grade 2 or higher,[1]; human,less than 5%
same,Patients with dose-limiting toxicities (DLTs),[1]; human,three of 20
same,Patients with pyrexia as a serious AE,[1]; human,4%
same,Patients with treatment-related actinic keratosis,[1]; human,10%
same,Patients with treatment-related fatigue grade 2 or higher,[1]; human,8%
same,Patients with treatment-related hyperkeratosis,[1]; human,26%
same,Patients with treatment-related hyperkeratotic lesions of grade 2 or above,[1]; human,3%
same,Patients with treatment-related pyrexia,[1]; human,20%
same,Patients with treatment-related pyrexia grade 2 or higher,[1]; human,6%
same,Range of onset of cutaneous SCC,[1]; human,9 to 217 days
same,Range of time to first pyrexia,[1]; human,1 to 532 days
same,"Treatment-related cutaneous squamous cell carcinoma, grade 2 or higher, Total",[1]; human,20 (11) ^* n (%)
same,"Treatment-related cutaneous squamous cell carcinoma, toxicity grade 2",[1]; human,0 n (%)
same,"Treatment-related cutaneous squamous cell carcinoma, toxicity grade 3",[1]; human,20 (11) n (%)
same,"Treatment-related fatigue, grade 2 or higher, Total",[1]; human,14 (8) n (%)
same,"Treatment-related fatigue, toxicity grade 2",[1]; human,12 (7) n (%)
same,"Treatment-related fatigue, toxicity grade 3",[1]; human,2 (1) n (%)
same,"Treatment-related pyrexia, grade 2 or higher, Total",[1]; human,(6) n (%)
same,"Treatment-related pyrexia, toxicity grade 2",[1]; human,10 (5) n (%)
same,"Treatment-related pyrexia, toxicity grade 3",[1]; human,1 (<1) n (%)
same,Non-cutaneous SCC,[1],not observed
same,Patients with keratoacanthoma,[1],three
same,Photosensitivity,[1],not observed
same,Recurrence or metastasis of cutaneous SCC after local excision,[1],no recurrence or metastasis was observed
same,Patients with decrease in mean SUVmax of tumour FDG uptake vs baseline,tumour FDG uptake; 53 of 56 patients,95%
same,Median decrease in mean SUVmax of tumour FDG uptake,tumour FDG uptake; 56 patients,60%
same,Range of percentage change from baseline in mean SUVmax,tumour FDG uptake; 56 patients,−100% to 19
same,Patients achieving complete resolution of all brain lesions,[2]; RP2D,four of ten
same,Patients with decreasing size of extracranial metastases,[2]; among patients with responding brain lesions,all nine
same,Patients with site of progression in extracranial sites alone,[2]; [7],three
same,Patients with site of progression in the brain alone,[2]; [7],three
same,Survival at 5 months,[2]; n=10,All patients were alive at 5 months
same,Time at which the most durable responder met criteria for progressive disease,[2]; remains on study at 19 months,15 months
same,Patients who received treatment for at least 6 months,"[3]; V600K, all dose levels, nine patients",50%
same,Responses,[3]; three patients with non-V600 or complex BRAF mutations,no responses were observed
same,Responses,BRAF wild-type melanoma,no responses were observed
same,Penetration of the blood-brain barrier,[4],neither vemurafenib nor dabrafenib demonstrate penetration
same,Penetration of the intact blood–brain barrier by the parent drug,"[4]; preclinical, after single-dose administration, ref unpublished data",minimal penetration
CCCS(=O)(=O)Nc1ccc(F)c(C(=O)c2c[nH]c3ncc(-c4ccc(Cl)cc4)cc23)c1F [vemurafenib],Reduction in risk of death,"[5]; Phase III, first-line vs dacarbazine, V600E mutant metastatic melanoma",63%
same,Unconfirmed responses,"[5]; V600E BRAF-mutant metastatic melanoma, Phase I",81%
same,Confirmed response rate,"[5]; V600E-mutant BRAF metastatic melanoma, Phase III vs dacarbazine",48%
same,Photosensitivity,[5],commonly reported
same,Response rate,"[5]; ten of 336 patients carrying the V600K mutation, Phase III",40%
same,Penetration of the blood-brain barrier,[4],neither vemurafenib nor dabrafenib demonstrate penetration
same,Inhibition in cell line with K601E mutation,[6],less inhibition
